Apaf-1 inh: inhibitors of human Apaf-1 apoptosome, primary screen, biochemical, DEVD-Rh110 fluorescence, uHTS. Apoptotic protease-activating factor 1 (Homo sapiens), O14727. AID 489030, 2010. inhibition, % at 20 µM. hit rate 0.71% among 330,000. reconstituted apoptosome caspase-3 activity; active means inhibition of at least 40% at 20 µM;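 further: plate controls were DMSO wells for no effect and DEVD-CHO caspase inhibitor wells for full effect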
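System – cell-free apoptosome with Apaf-1, procaspase-3 and caspase-9 · Buffer or medium – pH 7.5 Hepes buffer with CHAPS, BSA, DTT · Also added – cytochrome c with DEVD-Rh110 · Times – 30 min compound preincubation, 50 min activation, room temperature · Technique – Rh110 fluorescence intensity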
RAD54 inh: inhibitors of human RAD54 branch migration, primary screen, biochemical, fluorescence, single point; inhibition, % at 10.4 µM; DNA repair and recombination protein RAD54-like (Homo sapiens), Q92698; hit rate 0.14% among 360,000; RAD54 Holliday junction branch migration, FAM/BHQ fluorescence;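 active means mean normalized replicate activity at least 40 and at least half of replicates scoring 40 or more; inconclusive means only one of the two criteria met; inactive means mean below 40 and under half of replicates reaching 40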;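 further: 0% = median of neutral control wells and 100% = median of positive control wells; inhibitors cause a drop in the FAM fluorescence signal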
Neddylation inh: inhibitors of cullin neddylation, primary screen, biochemical, TR-FRET, uHTS, NAE and Ubc12; NEDD8-conjugating enzyme Ubc12 (Homo sapiens) + NEDD8-activating enzyme E1 regulatory …; calls only at 25 µM; hit rate 0.58% among 360,000; in the data active means inhibition above about 36%
DNA FID counter: compounds displacing fluorescent DNA intercalator, primary screen, artefact control for HCV NS3 helicase inhibitor project, biochemical, FID fluorescence | DNA fluorescent intercalator displacement | inhibition, % at 7.9 µM | hit rate 0.17% among 290,000 | AID 1845, 2009; in the data active means inhibition above about 37%;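 further: 0% = vehicle and 100% = reference compound; higher means more ethidium bromide displaced from hairpin DNA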
UBC13 polyUb: UBC13 polyubiquitin chain formation inhibitors, primary screen, biochemical, TR-FRET, uHTS; AID 485273, 2010; Ubiquitin-conjugating enzyme E2 N (Homo sapiens), P61088; inhibition, % at 20 µM; hit rate 0.47% among 330,000; in the data active means inhibition above about 45%, passing the limit was not always enough; inconclusive means no clear call, values can overlap the other calls
Target sequence (P61088 whole entry, looked up): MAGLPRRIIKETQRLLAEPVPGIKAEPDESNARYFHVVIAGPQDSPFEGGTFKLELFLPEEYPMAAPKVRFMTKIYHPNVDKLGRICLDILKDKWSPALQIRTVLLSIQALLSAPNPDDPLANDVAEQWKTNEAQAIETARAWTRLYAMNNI
RAD52 inh: RAD52 DNA annealing inhibitors, primary screen, biochemical, FRET, single point, set 2; DNA repair protein RAD52 homolog (Homo sapiens), P43351; recombinant RAD52 DNA annealing, FRET fluorescence; inhibition, % at 18.7 µM; hit rate 0.46% among 360,000;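 active means every replicate showing at least 50% inhibition; inconclusive means mean inhibition at least 50% but not in every replicate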
Target sequence (P43351 whole entry, looked up): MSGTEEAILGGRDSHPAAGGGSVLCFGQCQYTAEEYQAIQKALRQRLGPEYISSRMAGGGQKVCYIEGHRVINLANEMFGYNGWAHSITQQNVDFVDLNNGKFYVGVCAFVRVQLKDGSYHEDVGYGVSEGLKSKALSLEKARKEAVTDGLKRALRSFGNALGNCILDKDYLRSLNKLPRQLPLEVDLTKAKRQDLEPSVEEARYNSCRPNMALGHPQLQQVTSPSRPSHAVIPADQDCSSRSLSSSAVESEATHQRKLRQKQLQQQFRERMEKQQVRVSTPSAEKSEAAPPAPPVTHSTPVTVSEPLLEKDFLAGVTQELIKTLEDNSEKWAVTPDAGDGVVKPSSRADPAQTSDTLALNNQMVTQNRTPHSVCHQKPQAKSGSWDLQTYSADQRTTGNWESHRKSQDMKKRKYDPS
* marks the source's active call; other numbers are inactive results; i = inactive; ? = inconclusive; . = not tested or not shown; + = active, no number; ! = repeats disagree. Compounds with a hit are over-represented: about 1.6% of the library has one in this group of screens.

SMILES | Apaf-1 inh | RAD54 inh | Neddylation inh | DNA FID counter | UBC13 polyUb | RAD52 inh
Cc1cccc(NC(=S)N/N=C/c2cccn2Cc2ccc(F)cc2)c1 | -5 | . | + | -23 | 8 | -7
O=C(NCC[C@H]1CC[C@@H](NS(=O)(=O)c2ccc(Cl)cc2)[C@@H](CO)O1)Nc1ccc(F)cc1 | . | . | . | . | . | 13
Cc1noc(C)c1NC(=O)N(C)C[C@@H]1Oc2cc(C#CCC3CCCC3)ccc2S(=O)(=O)N([C@H](C)CO)C[C@@H]1C | . | -4 | . | . | . | 99*
CN(C)CCCNC(=O)C[C@H]1CC[C@@H](NC(=O)Cc2cccnc2)[C@H](CO)O1 | . | 9 | . | . | . | 0
Nc1ccc(O)cc1C(=O)OCC(=O)c1ccc(C2CCCCC2)cc1 | . | . | + | -12 | . | .
CCCNC(=O)C[C@@H]1C[C@@H]2c3cc(NC(=O)Cc4ccncc4)ccc3O[C@@H]2[C@@H](CO)O1 | . | -3 | . | . | . | .
COc1ccccc1C(=O)Nc1ccc2c(c1)C(=O)N(C)[C@H]1CC[C@@H](CC(=O)NCc3ccc(Cl)c(Cl)c3)O[C@H]1CO2 | . | 2 | . | . | . | -8
CCCNC(=O)N(C)C[C@@H]1Oc2ncc(-c3ccc(OC)cc3)cc2C(=O)N([C@@H](C)CO)C[C@H]1C | . | -6 | . | . | . | 6
O=S(=O)(Nc1cc(Sc2ncn[nH]2)c(O)c2ccccc12)c1ccccc1 | 94* | . | i | 3 | -56 | 5
Cn1c(COc2ccccc2O)[n+](C)c2ccccc21 | -1 | 3 | i | -1 | 4 | 1
CCCC(NCC(O)COc1ccc(-c2ccccc2)cc1)c1ccccc1 (stereo not given) | 24 | . | i | 41* | 28 | -7
O=C(NCCO)Nc1ccc2nc(-c3ccco3)c(-c3ccco3)nc2c1 | 71* | . | . | 24 | 45 | .
CCOc1ccc(C(=O)Nc2ccc3nc(N4CCN(CC)CC4)cc(C)c3c2)cc1 | 20 | 5 | i | 18 | 13 | 11
O=C(CCN1CCOCC1)Nc1ccc(F)cc1 | -4 | 9 | i | -6 | 1 | -2
CN(C)c1ccc(/C=C/c2cccc[n+]2[O-])cc1 | -10 | -20 | i | -5 | -3 | -216
Cc1ccc(S(=O)(=O)N2C[C@@H](O)COC[C@H]3O[C@@H](CC(=O)NCC4CCCCC4)CC[C@@H]32)cc1 | . | -11 | . | . | . | 53*
COc1ccc(CN(C)C[C@H]2OCCCC[C@H](C)Oc3ccc(NS(=O)(=O)c4ccc(OC)cc4)cc3C(=O)N([C@@H](C)CO)C[C@H]2C)cc1 | . | . | . | . | . | 39
CO[C@@H]1CN(C)C(=O)c2ccc(NC(=O)c3ccccc3)cc2OC[C@@H](C)NC[C@H]1C | . | -6 | . | . | . | 2
O=C(CC1CC1)N1CC(=O)N2[C@H](CO)[C@@H](c3ccc(-c4ccccc4)cc3)[C@@H]2C1 | . | . | . | . | . | 5
COc1ccc(S(=O)(=O)Nc2cccc3c2O[C@@H](CN(C)S(=O)(=O)c2ccc(C)cc2)[C@H](C)CN([C@@H](C)CO)C3=O)cc1 | . | 4 | . | . | . | .
Cc1ccc(S(=O)(=O)N(C)C[C@H]2Oc3ccc(NS(=O)(=O)c4ccc(Cl)cc4)cc3C(=O)N([C@@H](C)CO)C[C@H]2C)cc1 | . | . | . | . | . | -10
Cc1ccc2sc(N(CCCN(C)C)C(=O)c3ccc(Br)s3)nc2c1C | -15 | . | i | 46* | 32 | 29
CCCN(C)C[C@@H]1Oc2cc(C#CCC(C)C)ccc2S(=O)(=O)N([C@@H](C)CO)C[C@H]1C | . | . | . | . | . | -15
COc1ccc(NC(=O)N2CCCCN3[C@@H](CO)[C@@H](c4ccc(C#Cc5ccccn5)cc4)[C@@H]3C2)cc1 | . | 8 | . | . | . | 62*
COc1ccc(CNC2CCCCC2C)c(OC)c1 (stereo not given) | -13 | . | + | 8 | 12 | -6
SMILES | Apaf-1 inh | RAD54 inh | Neddylation inh | DNA FID counter | UBC13 polyUb | RAD52 inh
COc1ccc(NC(=O)Nc2ccc3c(c2)C(=O)N([C@@H](C)CO)C[C@@H](C)[C@H](CN(C)C(=O)Nc2c(C)noc2C)OCCCC[C@H](C)O3)cc1 | . | . | . | . | . | 22
CC(C)C[C@H]1COCc2cn(nn2)CC[C@H](Cc2ccccc2)C(=O)N1 | . | . | . | . | . | 4
CCC(=O)OCCNc1cc(Sc2nc3ccccc3s2)c2nonc2c1[N+](=O)[O-] | 46* | -13 | i | -3 | -34 | .
Cc1ccc(-c2ccc(C3[C@@H]4CN(S(=O)(=O)c5ccccc5)C[C@H]3N4)cc2)cc1 (stereo not given in full) | . | . | . | . | . | 98*!
COc1ccc(CN(C)C[C@H]2OCCCC[C@H](C)Oc3ccc(NC(=O)Nc4ccc(C(F)(F)F)cc4)cc3C(=O)N([C@H](C)CO)C[C@@H]2C)cc1 | . | 10 | . | . | . | 53*
CO[C@H]1CN(C)C(=O)c2cc(NC(=O)C3CC3)ccc2OC[C@@H](C)N(Cc2ccc(F)cc2)C[C@@H]1C | . | 1 | . | . | . | 29
O=[N+]([O-])c1c(NCCCO)cc(Sc2nc3ccccc3s2)c2nonc12 | 98* | -7 | i | 2 | -67 | 2
COc1ccc2c3c(n(C)c2c1)[C@H](CO)N(CC1CCCCC1)CC31CCN(C(=O)CN(C)C)CC1 | . | . | . | . | . | -45
COc1ccc(CN(C)C[C@@H]2OCCCC[C@H](C)Oc3ccc(NC(=O)Nc4ccc(C(F)(F)F)cc4)cc3C(=O)N([C@H](C)CO)C[C@@H]2C)cc1 | . | -7 | . | . | . | 53*
CC(O)CN=c1cc(-c2ccccc2)oc2ccc(Cl)cc12 (stereo not given) | 3 | 67* | i | 0 | 3 | 31
CCN(CC)CCN(Cc1cc2cc3c(cc2[nH]c1=O)OCCO3)C(=O)NC1CCCCC1 | -1 | 19 | i | -1 | 4 | .
COc1ccc(C)cc1NC(=O)c1cc2c(s1)CCC2 | 4 | 9 | i | -7 | 6 | .
COc1ccc2c3c(n(C)c2c1)[C@H](CO)N(C(=O)c1ccccn1)CC31CCN(C(=O)c2ccccn2)CC1 | . | . | . | . | . | 3
O=C(Nc1nc2cc3c(cc2s1)OCO3)c1ccco1 | . | -5 | . | -3 | . | -21
C[C@@H]1CN([C@@H](C)CO)C(=O)Cc2cc(NC(=O)Nc3cccc4ccccc34)ccc2O[C@H]1CN(C)Cc1ccc2c(c1)OCO2 | . | 25 | . | . | . | 54*

Screening data as filed in PubChem.
